Type in all cases: functional
One experiment relates to Bacillus subtilis. In words: Antimicrobial activity against Bacillus subtilis KCTC 1021 after 24 hrs by broth dilution method. Particulars: KCTC 1021, 24 h. The essentials:
(§1)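 Twofold serial dilutions in nutrient broth (0.5–512.0 μg/mL) in microtiter plates. An overnight culture was adjusted to 1.5 × 10⁸ cfu/mL against the 0.5 McFarland standard and added to each dilution. Plates were incubated 24 h at 37 °C. MIC was the lowest concentration giving no visible growth (turbidity).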
On the technique in general: Dilution methods test growth across graded concentrations, often in twofold steps.

Another experiment relates to Escherichia coli. In words: Antimicrobial activity against Escherichia coli KCTC 1923 after 24 hrs by broth dilution method. Particulars: KCTC 1923, 24 h. The essentials:
as §1

The subject of the next experiment is Saccharomyces cerevisiae. In words: Antimicrobial activity against Saccharomyces cerevisiae KCTC 7913 after 48 hrs by broth dilution method. Particulars: KCTC 7913, 48 h. The essentials:
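Yeast maltose broth, with twofold serial dilutions spanning 0.5–512.0 μg/mL in microtiter plates. An overnight yeast culture was adjusted to 1.5 × 10⁸ cfu/mL by the 0.5 McFarland standard and added to each well. Plates were held 48 h at 30 °C. MIC was the lowest concentration without visible turbidity.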

Experimental findings from ChEMBL document CHEMBL1811862, “Ieodomycins A-D, antimicrobial fatty acids from a marine Bacillus sp” (2011) are described below.

Converted amounts (≈) assume the structure as drawn.

Turning to `C=C/C=C(\C)CC[C@@H](O)C[C@H](O)CC(=O)OC` [IEODOMYCIN A], the figures for the MIC in the experiment with Bacillus subtilis, in the experiment on Escherichia coli and against Saccharomyces cerevisiae were 32 µg/mL (≈ 132 µM), 32 µg/mL (≈ 132 µM) and 256 µg/mL (≈ 1060 µM), respectively.
With `C=C/C=C(\C)CC[C@@H]1C[C@H](O)CC(=O)O1` [IEODOMYCIN B], the MIC is 32 µg/mL (≈ 152 µM) in the experiment on Bacillus subtilis, 32 µg/mL (≈ 152 µM) in the experiment on Escherichia coli and 256 µg/mL (≈ 1220 µM) against Saccharomyces cerevisiae.
In the case of `C[C@@H](O)CCC/C=C/C=C/[C@@H](O)CC(=O)O` [IEODOMYCIN C], the MIC came to 32 µg/mL (≈ 140 µM) in the experiment with Bacillus subtilis, 32 µg/mL (≈ 140 µM) against Escherichia coli and 256 µg/mL (≈ 1120 µM) against Saccharomyces cerevisiae.
As for `C[C@@H](O)CCC/C=C/C=C/C(=O)O` [IEODOMYCIN D], the MIC in the experiment with Bacillus subtilis was determined as 32 µg/mL (≈ 174 µM); against Escherichia coli, 32 µg/mL (≈ 174 µM); against Saccharomyces cerevisiae, 256 µg/mL (≈ 1390 µM).

Usually MIC stands for the lowest concentration that inhibits growth of the organism. A low value points to greater potency.
